The results in this text go back to ChEMBL document CHEMBL1134363 (J Med Chem, 2001).

The target in assay [1] is T1, Alpha-2A adrenergic receptor (Homo sapiens) (UniProt P08913).
T1 sequence (whole entry): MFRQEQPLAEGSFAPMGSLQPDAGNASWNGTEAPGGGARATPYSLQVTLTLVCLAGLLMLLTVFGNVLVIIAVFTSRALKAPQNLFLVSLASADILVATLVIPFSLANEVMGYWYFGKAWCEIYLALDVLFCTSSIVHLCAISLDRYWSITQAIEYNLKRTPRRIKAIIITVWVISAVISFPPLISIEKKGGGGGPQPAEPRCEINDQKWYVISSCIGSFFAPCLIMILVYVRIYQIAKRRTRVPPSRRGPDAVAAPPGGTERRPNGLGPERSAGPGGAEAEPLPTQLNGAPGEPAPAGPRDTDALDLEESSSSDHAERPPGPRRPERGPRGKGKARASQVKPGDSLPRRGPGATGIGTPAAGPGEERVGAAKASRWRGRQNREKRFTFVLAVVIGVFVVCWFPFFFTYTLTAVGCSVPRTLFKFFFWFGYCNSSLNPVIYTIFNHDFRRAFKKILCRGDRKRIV
Briefly: Antagonistic activity as [35S]GTP gamma-S binding at alpha-2a adrenergic receptor expressed in CHO cells. Format: functional, cell-based. Summed up: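 Membranes (40 μg/mL) from CHO cells stably expressing human α2A receptor, preincubated 30 min at room temperature with drug in 20 mM HEPES pH 7.4, 100 mM NaCl, 3 μM GDP, 3 mM MgCl2; 0.2 nM [35S]GTPγS added, 60 min room temperature, NA 10 μM as agonist. Nonspecific: 10 μM GTPγS. Filtration, scintillation counting; pKB from IC50 corrected for agonist concentration/EC50.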

In assay [2] the target is Sodium-dependent serotonin transporter (Rattus norvegicus, UniProt P31652). Briefly: In vitro binding affinity was determined against serotonin reuptake site of rat in presence of [3H]paroxetine radioligand.
Chain of Sodium-dependent serotonin transporter (P31652 whole entry): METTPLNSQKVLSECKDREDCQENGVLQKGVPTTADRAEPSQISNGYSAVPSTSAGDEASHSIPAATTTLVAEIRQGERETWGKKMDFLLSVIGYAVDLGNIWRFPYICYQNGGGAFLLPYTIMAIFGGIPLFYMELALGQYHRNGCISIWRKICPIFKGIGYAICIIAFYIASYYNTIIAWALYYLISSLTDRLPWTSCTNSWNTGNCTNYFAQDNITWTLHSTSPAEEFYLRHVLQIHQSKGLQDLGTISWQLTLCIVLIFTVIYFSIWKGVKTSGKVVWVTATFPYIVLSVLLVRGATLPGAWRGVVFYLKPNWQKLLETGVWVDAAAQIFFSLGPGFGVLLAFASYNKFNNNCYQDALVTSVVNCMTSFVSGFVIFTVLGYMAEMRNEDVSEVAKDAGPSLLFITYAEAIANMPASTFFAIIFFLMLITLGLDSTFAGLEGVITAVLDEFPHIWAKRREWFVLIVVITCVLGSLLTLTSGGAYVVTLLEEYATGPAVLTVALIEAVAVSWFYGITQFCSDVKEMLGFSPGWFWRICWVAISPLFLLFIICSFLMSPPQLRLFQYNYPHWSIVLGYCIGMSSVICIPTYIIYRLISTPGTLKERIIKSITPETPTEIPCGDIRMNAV
In assay [3] the target is T2, Adrenergic receptor alpha-1 (Rattus norvegicus, UniProt P15823+P23944+P43140).
T2 sequence (P15823 whole entry): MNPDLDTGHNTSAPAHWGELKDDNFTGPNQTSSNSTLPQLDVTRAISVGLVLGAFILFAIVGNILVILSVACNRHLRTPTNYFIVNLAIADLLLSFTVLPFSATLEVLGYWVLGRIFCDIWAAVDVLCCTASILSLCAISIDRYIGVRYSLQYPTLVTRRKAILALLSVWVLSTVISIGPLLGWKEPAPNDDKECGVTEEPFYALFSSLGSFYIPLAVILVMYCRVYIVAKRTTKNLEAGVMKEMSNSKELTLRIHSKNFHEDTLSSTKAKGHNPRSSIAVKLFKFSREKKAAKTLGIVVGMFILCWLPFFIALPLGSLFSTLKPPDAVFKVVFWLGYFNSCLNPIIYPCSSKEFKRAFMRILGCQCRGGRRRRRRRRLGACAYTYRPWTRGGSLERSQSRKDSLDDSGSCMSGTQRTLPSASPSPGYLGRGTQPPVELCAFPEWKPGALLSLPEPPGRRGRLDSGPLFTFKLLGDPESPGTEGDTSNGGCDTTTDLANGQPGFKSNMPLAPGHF
T2 sequence (P23944 whole entry): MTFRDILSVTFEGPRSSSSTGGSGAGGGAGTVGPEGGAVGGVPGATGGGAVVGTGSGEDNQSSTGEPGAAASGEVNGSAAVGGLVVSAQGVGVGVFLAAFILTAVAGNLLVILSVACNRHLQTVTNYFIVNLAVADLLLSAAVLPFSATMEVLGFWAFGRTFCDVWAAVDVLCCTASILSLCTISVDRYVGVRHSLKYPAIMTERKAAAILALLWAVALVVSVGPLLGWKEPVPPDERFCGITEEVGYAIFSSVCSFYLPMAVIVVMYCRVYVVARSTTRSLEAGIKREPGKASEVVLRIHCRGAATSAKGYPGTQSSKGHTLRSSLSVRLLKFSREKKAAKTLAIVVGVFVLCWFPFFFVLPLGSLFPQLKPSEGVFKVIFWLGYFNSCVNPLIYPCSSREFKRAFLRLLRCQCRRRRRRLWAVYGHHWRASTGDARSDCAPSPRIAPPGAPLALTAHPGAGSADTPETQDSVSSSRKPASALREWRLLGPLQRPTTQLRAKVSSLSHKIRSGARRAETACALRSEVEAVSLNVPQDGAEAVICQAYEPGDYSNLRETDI
T2 sequence (P43140 whole entry): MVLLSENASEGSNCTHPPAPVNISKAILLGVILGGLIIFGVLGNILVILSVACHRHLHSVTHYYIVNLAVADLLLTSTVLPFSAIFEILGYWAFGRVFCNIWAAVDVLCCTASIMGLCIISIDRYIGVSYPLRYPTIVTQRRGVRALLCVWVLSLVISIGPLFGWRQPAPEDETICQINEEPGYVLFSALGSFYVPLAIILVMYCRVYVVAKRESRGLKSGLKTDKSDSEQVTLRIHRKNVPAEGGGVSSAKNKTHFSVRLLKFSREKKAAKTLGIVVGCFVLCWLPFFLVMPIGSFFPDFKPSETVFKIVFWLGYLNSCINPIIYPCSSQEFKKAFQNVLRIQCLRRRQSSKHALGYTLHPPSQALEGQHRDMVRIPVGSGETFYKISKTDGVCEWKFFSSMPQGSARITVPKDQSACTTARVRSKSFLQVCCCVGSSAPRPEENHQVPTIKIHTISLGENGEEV
Briefly: In vitro binding affinity against alpha-1 adrenergic receptor of rat in presence of [3H]-prazosin radioligand. Format: protein assay.

Assay [4] has as its target Norepinephrine transporter (Rattus norvegicus, UniProt Q9WTR4). Briefly: In vitro binding affinity was determined against NA (noradrenaline) reuptake site of rat in presence of [3H]nisoxetine radioligand.
For assay [5], the target named is T3, Alpha-2A adrenergic receptor (Homo sapiens, UniProt P08913).
T3 sequence (P08913 whole entry): T1 sequence (whole entry)
Kind of assay: Binding affinity for human alpha-2 adrenergic receptor expressed in CHO cell. Format: cell-based.

The target in assay [6] is T4, Adrenergic receptor alpha-2 (Rattus norvegicus, UniProt P22086+P19328+P22909).
T4 sequence (P22086 whole entry): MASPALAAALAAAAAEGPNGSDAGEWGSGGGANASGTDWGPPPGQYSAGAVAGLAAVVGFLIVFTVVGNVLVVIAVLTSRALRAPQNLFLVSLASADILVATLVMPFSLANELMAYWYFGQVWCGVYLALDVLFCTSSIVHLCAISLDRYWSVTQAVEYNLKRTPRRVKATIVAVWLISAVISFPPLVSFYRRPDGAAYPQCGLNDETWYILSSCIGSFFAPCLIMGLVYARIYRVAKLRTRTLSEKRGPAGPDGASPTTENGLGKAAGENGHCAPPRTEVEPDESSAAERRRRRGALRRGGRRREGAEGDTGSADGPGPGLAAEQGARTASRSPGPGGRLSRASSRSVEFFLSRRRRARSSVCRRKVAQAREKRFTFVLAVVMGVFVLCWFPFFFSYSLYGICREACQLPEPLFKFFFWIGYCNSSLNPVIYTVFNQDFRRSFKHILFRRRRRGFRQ
T4 sequence (P19328 whole entry): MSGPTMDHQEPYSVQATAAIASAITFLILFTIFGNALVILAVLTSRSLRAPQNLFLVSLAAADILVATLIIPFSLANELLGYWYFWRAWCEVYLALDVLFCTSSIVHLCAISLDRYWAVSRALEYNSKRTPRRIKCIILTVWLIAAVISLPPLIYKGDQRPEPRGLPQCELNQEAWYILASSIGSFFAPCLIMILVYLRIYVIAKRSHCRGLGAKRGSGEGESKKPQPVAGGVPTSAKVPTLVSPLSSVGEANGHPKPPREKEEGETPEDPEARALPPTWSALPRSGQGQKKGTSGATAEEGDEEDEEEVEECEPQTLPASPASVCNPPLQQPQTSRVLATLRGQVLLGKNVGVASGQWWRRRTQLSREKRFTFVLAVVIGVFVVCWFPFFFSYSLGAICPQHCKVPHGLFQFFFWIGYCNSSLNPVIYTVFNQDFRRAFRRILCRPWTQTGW
T4 sequence (P22909 whole entry): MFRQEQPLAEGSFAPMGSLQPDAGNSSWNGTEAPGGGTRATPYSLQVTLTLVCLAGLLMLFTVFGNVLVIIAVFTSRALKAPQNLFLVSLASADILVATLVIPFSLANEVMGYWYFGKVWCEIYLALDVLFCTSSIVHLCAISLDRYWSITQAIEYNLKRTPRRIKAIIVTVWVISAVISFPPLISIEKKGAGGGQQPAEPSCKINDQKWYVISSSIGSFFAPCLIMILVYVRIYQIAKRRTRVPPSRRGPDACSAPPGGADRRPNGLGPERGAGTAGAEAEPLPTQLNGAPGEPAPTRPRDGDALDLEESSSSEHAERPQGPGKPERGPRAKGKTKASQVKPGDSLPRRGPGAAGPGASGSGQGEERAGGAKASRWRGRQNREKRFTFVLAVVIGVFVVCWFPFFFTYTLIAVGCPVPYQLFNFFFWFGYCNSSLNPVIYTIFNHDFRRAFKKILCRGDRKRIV
Kind of assay: In vitro binding affinity against alpha-2 adrenergic receptor of rat in presence of [3H]-RX 821002 radioligand. The class given is protein assay.

Chain of Norepinephrine transporter (Q9WTR4 whole entry): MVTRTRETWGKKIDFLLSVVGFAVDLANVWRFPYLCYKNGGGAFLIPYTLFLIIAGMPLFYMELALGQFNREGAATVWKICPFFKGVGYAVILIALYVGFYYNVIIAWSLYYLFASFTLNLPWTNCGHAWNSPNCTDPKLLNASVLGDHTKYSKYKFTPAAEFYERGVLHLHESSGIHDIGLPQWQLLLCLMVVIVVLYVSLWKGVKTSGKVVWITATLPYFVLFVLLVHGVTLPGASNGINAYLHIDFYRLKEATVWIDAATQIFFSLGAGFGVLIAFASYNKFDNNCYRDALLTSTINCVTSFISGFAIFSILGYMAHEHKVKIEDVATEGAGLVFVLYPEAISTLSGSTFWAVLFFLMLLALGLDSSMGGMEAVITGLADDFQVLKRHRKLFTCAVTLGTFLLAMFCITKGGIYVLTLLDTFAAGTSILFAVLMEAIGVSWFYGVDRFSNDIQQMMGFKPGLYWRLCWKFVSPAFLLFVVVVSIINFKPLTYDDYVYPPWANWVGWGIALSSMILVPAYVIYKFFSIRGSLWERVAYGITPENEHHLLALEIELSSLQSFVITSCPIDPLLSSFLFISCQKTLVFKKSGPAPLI

In assay [1], `C1=NC[C@@H](C2C[C@@]23CCc2ccccc2C3)N1` (stereo partly specified) displayed a pKB of 8.2. The Ki in assay [2] was 2 nM; in assay [4], 100 nM; in assay [5] it was 3.16 nM. Further, the “Log Ki” value was -6.3 in assay [3] and -8.2 in assay [6].
Compound `Clc1cccc2ccc(CC3CN=CN3)cc12` (stereo unspecified) registered a pKB in assay [1] of 7.5. Also, the Ki in assay [2] is 31.6 nM; in assay [4] it was 20 nM; in assay [5], 25.1 nM. Moreover, the “Log Ki” value was -6.4 in assay [3] and -7.5 in assay [6].
Turning to `Clc1cccc2c1C=C(CC1CN=CN1)CC2` (stereo unspecified), the pKB in assay [1] worked out at 7.6. Moreover, the results for the Ki in assay [2], in assay [4] and in assay [5] were 20 nM, 50.1 nM and 31.6 nM, respectively. Also, the “Log Ki” value in assay [3] is recorded as -6.4; in assay [6], -7.6.
Regarding `C1=NC[C@]2(CC[C@@H]3Cc4ccccc4C[C@H]3C2)N1` (relative stereo), in assay [1], the pKB turned out to be 8.2. Moreover, the figures for the Ki in assay [2], in assay [4] and in assay [5] were 15.8 nM, 200 nM and 1.26 nM, respectively. Further, the “Log Ki” value in assay [3] was -6.1; in assay [6] it was -8.
As for `C1=NCC(Cc2cc3ccccc3o2)N1` (stereo unspecified), the pKB in assay [1] was 6.9. Further, the Ki in assay [2] was 1000 nM; in assay [4] it was 63.1 nM; in assay [5], 20 nM. Besides, the “Log Ki” value was -5.6 in assay [3] and -7.9 in assay [6].
On to `Fc1ccc2c(c1)C=C(CC1CN=CN1)CC2` (stereo unspecified), for which the pKB in assay [1] stood at 6.7. Besides, the figures for the Ki in assay [2], in assay [4] and in assay [5] were 1.58 nM, 50.1 nM and 158 nM, respectively. Further, the “Log Ki” value was -6.6 in assay [3] and -6.7 in assay [6].

For orientation: pKB means the negative decadic logarithm of the KB, by convention in mol/L. A word on the Ki: it is the dissociation constant of the complex between target and ligand, obtained from inhibition or displacement.
